# Screens as filed in PubChem BioAssay.
# PKA-R1A act – activates the PKA-R1A holoenzyme complex | P00514+P68181 | 340,000 tested, 0.083% active | activation, % at 11.4 µM | PKA-R1A dissociation, Cy5-IP20 fluorescence polarization; scaled: DMSO 0%, 113 µM cGMP 100% | AID 504707;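 active = percent activation above the mean of all tested compounds plus 3 SD, cut at about 19% in these data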;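 note: higher means more PKAc released from R1A so a rise in polarization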
# SR-BI HDL uptake – inhibitors of mouse SR-BI mediated HDL lipid uptake; Q61009; ldlA[mSR-BI] CHO cells, DiI-HDL uptake fluorescence, 3 h; inhibition, % at 12.5 µM; 320,000 tested, 0.96% active; AID 488896;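 active = mean replicate inhibition of at least 70% and a set share of replicates each scoring 70 or more; inconclusive = meets just one of the two criteria; inactive = fails both criteria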;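 note: 0% = median of neutral control wells and 100% = median of positive control wells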
# SR-BI DiI-HDL act – enhances SR-BI lipid uptake from DiI-HDL; activation, % at 12.5 µM; 320,000 tested, 0.096% active; CHO ldlA[mSR-BI] cells, DiI-HDL uptake fluorescence, 3 h; 100 = double the neutral-control signal;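 active = mean replicate activation of at least 60% and every replicate at or above 60%; inconclusive = mean or all-replicate condition met, but not both; inactive = mean below 60% and not all replicates reaching 60%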;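 note: 0% = median plate neutral-control signal and 100% = twice that signal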
#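 Material: SR-BI-overexpressing, LDLR-lacking CHO cells | Dosing: Single compound concentration, delivered by pin transfer | Probe or stimulus: Labelled HDL, 10 µg/mL | Signal: Bottom-read cell fluorescence after medium removal, ex 550/em 595 nm | Schedule: 3 h, 37 °C | Evaluation: HDL uptake via cellular fluorescence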
# PKA-R2B activ – PKA-R2B complex activation | P22694+P31323 | PKA-R2B holoenzyme dissociation, Cy5-IP20 fluorescence polarization; R2B truncated from residue 108, S112A mutant; 0% DMSO only, 100% 113 µM cGMP | activation, % at 11.4 µM | 340,000 tested, 0.079% active;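 active = activation above a cutoff set at the mean over all compounds plus 3 SD, cut at about 18% in these data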;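 note: higher means more holoenzyme dissociation and a rise in polarization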
# Vif imaging – inhibitors of HIV Vif; HEK293T cells, Vif self-association by quenched fluorescence, imaging, 24 h; inhibition, % at 7.49 µM; 340,000 tested, 0.35% active; in the data active = inhibition above about 50%, passing the limit was not always enough; inconclusive = no clear call, values can overlap the other calls; inactive = below about 31%
# R2B FP artifact – FP assay interference, PKA-R2B counter-screen | shares compounds with PKA-R2B activ | FP artifact counterscreen, fluorescence polarization | activation, % at 11.4 µM | 270 tested, 6% active; in the data active = activation above about 20%;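 note: Cy5 labelled IP20 peptide probe with compound but no PKA protein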
# PKA-R2B act conf – PKA-R2B complex activation, confirmation; fluorescence polarization; activation, % at 11.4 µM; 270 tested, 9% active; shares compounds with PKA-R2B activ; in the data active = activation above about 19%
# Active calls of the source: *; u = inconclusive; x = no result shown. Compounds with a hit are over-represented: about 1.4% of the library has one in this group of screens.
SMILES,PKA-R1A act,SR-BI HDL uptake,SR-BI DiI-HDL act,PKA-R2B activ,Vif imaging,R2B FP artifact,PKA-R2B act conf
Oc1ccc(C[C@H]2CNC(=S)N2C[C@H]2CCCN2C[C@H](Cc2ccccc2)N2C[C@H](Cc3ccc(O)cc3)N(CC3CCCCCC3)C2=S)cc1,x,x,x,x,2,x,x
Oc1ccc(/C=N/Nc2ncnc3nc[nH]c23)cc1,-4,x,x,22*,6,2,-5
O=C(CCS(=O)(=O)c1ccc(F)cc1)Nc1nnc(-c2ccc(F)cc2)o1,-7,-10,10,19*,2,-2,1
CCCc1ccc(S(=O)(=O)N/N=C\c2ccc3c(c2)OCO3)cc1,-10,-12,12,-5,-9,x,x
Cc1ccc2c(c1)cc(C(=O)N[C@@H](Cc1ccccc1)C(=O)O)n2C,0,-7,7,-3,0,x,x
CN(C)CCCn1cnc2c(c1=N)C(c1ccccc1)c1ccc3ccccc3c1O2 (centres undefined),-4,-15,15,22*,u,2,2
O=C(c1cc(F)c(F)cc1Cl)N1CCN(c2ncccn2)CC1,-8,-5,5,19*,-1,0,-2
O=c1[nH]cnc2ncc(-c3ccc(O)cc3)nc12,-10,-6,6,20*,-3,7,7
C=CCN(CCNP(=O)(OCC)OCC)CP(=O)(OCC)OCC,16,-29,29,20*,8,4,0
Cc1ncoc1C(=O)N1CCCC(C(=O)c2cccc(OC(C)C)c2)C1 (centres undefined),18,-19,19,3,-2,x,x
COc1cc(/C=C2/C(=N)N3C=CSC3=NC2=O)ccc1OCCCOc1ccccc1C,-3,62,-62,7,11,x,x
CC(=O)c1ccc(N2CCN(C(=O)/C=C/c3ccc(S(=O)(=O)N4CCOCC4)cc3)CC2)cc1,1,38,-38,-6,-13,x,x
Fc1ccccc1-c1nc(NC2CCCC2)c2ccccc2n1,4,34,-34,-6,-11,x,x
Cc1ccccc1NC(=O)c1sc2nc(N3CCOCC3)c3c(c2c1N)CCCC3,4,69,-69,7,1,x,x
Cc1cccc(C)c1NC(=O)C(NC=O)c1ccc(N(C)C)cc1 (centres undefined),9,-8,8,20*,-3,-4,-1
O=C1c2cccc3cccc(c23)C(=O)N1c1nccs1,-1,-24,24,6,3,x,x
CC(=O)Nc1ccc(S(=O)(=O)NNC(=O)COc2cc(C)ccc2C(C)C)cc1,7,12,-12,20*,-2,3,0
Cc1cccc2cc(CN(CCCO)C(=O)Nc3ccccc3Cl)c(=O)[nH]c12,-1,-15,15,23*,-7,-1,3
CCc1ccc(NC(=O)C2C3/C=C\CCCCC32)cc1 (centres undefined),-2,-24,24,-8,0,x,x
O=S1(=O)CCOC(CO)CN1Cc1ccc(Cl)c(Cl)c1 (centres undefined),3,-12,12,10,2,-3,-1
CC1CCCCN1CCCNC(=O)CCCN1C(=O)c2cccnc2Sc2ccccc21 (centres undefined),-5,-12,12,-1,1,x,x
C=CCC[C@H](Cc1ccc(F)cc1)C(=O)OC[C@@H](Cc1c[nH]c2ccccc12)NC(=O)[C@@H](CC=C)CC(=O)N[C@@H](CO)Cc1ccccc1,-3,7,-7,-12,-17,x,x
CSCCC(NC(=O)c1ccccc1Br)C(=O)NNC(=O)C1COc2ccccc2O1 (centres undefined),-3,8,-8,6,u,x,x
Cc1ccsc1CNC12CC3CC(CC(C3)C1)C2,-13,-20,20,21*,1,2,4
Fc1ccccc1CSc1nnc2ccc(-c3ccncc3)nn12,2,x,x,19*,-1,2,4
CCc1cc2c(=O)n(CC(=O)NC3CCCCC3)cnc2s1,9,-1,1,19*,-6,-1,1
COc1ccc(OC)c(CC(NC(C)=O)C(=O)NC2CCN(c3c(Cc4ccccc4)c(C)nc4ncnn34)CC2)c1 (centres undefined),1,-6,6,21*,-36,1,-5
